Source: paper PMC5697452 (ACS Chemical Biology, 2017)
Entries after “also recorded” stand apart in the source; their conditions may differ.

What was measured:
[1] = system: HT1080 cells; assay: Cellular adhesion assay on collagen or fibronectin; assay type: cell-based, human; conditions: 30 min at 37 °C
How it was run: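 HT1080 cells seeded in 96-well plates coated with a thin layer of collagen or fibronectin (5 μg/mL in PBS). Cells were held 30 min at 37 °C with test compound. Wells were then washed and the cells fixed in 4% paraformaldehyde and stained with DAPI. Adherent cells were imaged and counted automatically.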

[2] = system: closely related MMPs; conditions: cited from earlier work
[3] = system: HT1080 cells; assay: Immunofluorescence of HT1080 cells; assay type: cell-based, human; conditions: for MMP-9 cell surface localization: 50 μM; for formation of FAK and PAX adhesion junctions: 50 μM overnight
How it was run: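 HT1080 cells were fixed in 4% paraformaldehyde/PBS and blocked in 5% BSA/PBS. Staining used anti-MMP-9 (anti-rabbit Alexa 488) with anti-α4 and/or anti-β1 integrin (anti-mouse Alexa 568), or anti-p-FAK Tyr576/577 (Alexa 568) and anti-p-PAX Tyr118 (Alexa 488). Nuclei were counterstained with DAPI, and images were taken by two-photon laser-scanning confocal microscopy.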

[4] = system: HT1080 fibrosarcoma cells; assay: Two-dimensional dot migration assay, HT1080 cells; assay type: cell-based, human; conditions: 50 µM, relative to control groups
[5] = system: HT1080 cells on chicken embryo CAM; assay: Chorioallantoic membrane; assay type: in vivo; conditions: final concentration estimated 0.5 μM, 4-day incubation, vs DMSO and 1f
How it was run: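 Fertilized white chicken eggs were incubated 3 days at 37 °C and 70% humidity, then cultured ex ovo in Petri dishes. HT1080 cells adsorbed onto a gelatin sponge were implanted on the CAM. Compound was added from a 100 μM stock (estimated final 0.5 μM); DMSO served as control. Blood vessels surrounding the sponge were counted on day 4 at 37 °C.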

[6] = system: MMP-9; conditions: cited from earlier work
[7] = molecular target: APMA-activated MMP-9 (Homo sapiens, UniProt P14780); assay: Fluorogenic peptide assay of MMP-9 catalytic activity; assay type: biochemical; conditions: 10 μM fluorogenic peptide, 2 h; for inhibition of MMP-9 catalytic activity: 50 μM compound
Sequence of APMA-activated MMP-9 (P14780 107-707 limits assumed): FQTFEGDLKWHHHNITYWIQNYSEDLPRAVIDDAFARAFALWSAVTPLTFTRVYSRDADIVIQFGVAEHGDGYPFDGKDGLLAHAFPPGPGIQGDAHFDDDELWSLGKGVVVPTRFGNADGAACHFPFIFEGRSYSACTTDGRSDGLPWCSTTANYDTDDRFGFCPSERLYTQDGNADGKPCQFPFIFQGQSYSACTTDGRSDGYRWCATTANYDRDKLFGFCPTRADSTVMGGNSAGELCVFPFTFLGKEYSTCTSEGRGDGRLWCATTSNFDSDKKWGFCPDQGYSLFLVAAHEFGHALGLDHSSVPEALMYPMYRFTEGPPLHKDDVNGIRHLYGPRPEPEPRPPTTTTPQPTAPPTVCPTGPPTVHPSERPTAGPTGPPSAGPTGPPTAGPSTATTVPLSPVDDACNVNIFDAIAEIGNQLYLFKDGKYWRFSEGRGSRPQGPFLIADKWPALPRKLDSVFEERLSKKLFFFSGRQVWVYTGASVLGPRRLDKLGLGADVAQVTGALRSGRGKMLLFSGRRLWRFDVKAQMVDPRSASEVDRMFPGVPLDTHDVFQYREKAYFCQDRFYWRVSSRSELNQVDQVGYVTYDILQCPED
How it was run: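 Recombinant proMMP-9 was activated overnight at 37 °C in TNC buffer with 1 mM APMA. […] Fluorescence (ex 320/em 405 nm) was read every 10 min over 2 h.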

[8] = system: EGFR, AKT, Erk1/2, Src, FAK, PAX phosphorylation; assay: Immunoblot of downstream signaling phosphorylation in HT1080 cells; assay type: cell-based, human; conditions: 50 μM
How it was run: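 HT1080 cells transiently expressing Myc-tagged MMP-9 were treated with 50 μM compound. Lysates were run on 10% SDS-PAGE and immunoblotted for phospho-Src Tyr418, phospho-FAK Tyr576/577 and phospho-PAX Tyr118.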

[9] = system: cancer metastasis; conditions: in vivo mouse xenograft model; cited from earlier work
[10] = system: HT1080 cells on chicken embryo CAM; assay: Chorioallantoic membrane; assay type: in vivo; conditions: final concentration estimated 0.5 μM, 7-day incubation, vs DMSO and 1f
How it was run: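 Ex ovo chick embryos were inoculated at day 10 with pretreated GFP-expressing HT1080 cells in a 3 mg/mL collagen solution seeded atop the CAM. Compound was added from a 100 μM stock (estimated final 0.5 μM), with DMSO control. After 7 days at 37 °C, CAM segments were formalin-fixed, OCT-embedded, cut at 6 μm and H&E stained. GFP+ cells were scored by fluorescence microscopy.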

[11] = system: proMMP-9-mediated cancer cell migration; conditions: in vitro; cited from earlier work
[12] = molecular target: T1, proMMP-9 (Homo sapiens, UniProt P14780); assay: Saturated transfer difference; assay type: binding; conditions: compound:protein 38:1 (300 µM:8 µM), 4 °C
T1 sequence (P14780 20-707 limits assumed): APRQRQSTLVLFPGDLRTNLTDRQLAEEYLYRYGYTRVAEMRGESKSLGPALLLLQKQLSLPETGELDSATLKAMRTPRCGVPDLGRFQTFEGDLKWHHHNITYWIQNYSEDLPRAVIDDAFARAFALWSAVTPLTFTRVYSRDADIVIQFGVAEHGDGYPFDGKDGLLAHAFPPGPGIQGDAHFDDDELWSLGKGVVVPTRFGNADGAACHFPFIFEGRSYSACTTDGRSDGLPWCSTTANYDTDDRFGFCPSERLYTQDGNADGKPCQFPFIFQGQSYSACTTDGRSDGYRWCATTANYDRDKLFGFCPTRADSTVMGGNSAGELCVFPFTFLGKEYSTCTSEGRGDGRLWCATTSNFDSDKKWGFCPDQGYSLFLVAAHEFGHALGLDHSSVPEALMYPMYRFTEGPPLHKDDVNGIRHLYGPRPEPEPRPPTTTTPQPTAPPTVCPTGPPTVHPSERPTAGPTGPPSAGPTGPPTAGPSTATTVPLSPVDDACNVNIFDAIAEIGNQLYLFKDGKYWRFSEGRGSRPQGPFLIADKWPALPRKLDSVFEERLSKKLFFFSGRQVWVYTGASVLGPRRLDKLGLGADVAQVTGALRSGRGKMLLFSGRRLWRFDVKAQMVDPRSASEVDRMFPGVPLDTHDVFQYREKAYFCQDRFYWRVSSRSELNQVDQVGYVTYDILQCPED

[13] = molecular target: T2, proMMP-2 (Homo sapiens, UniProt P08253); assay: Saturated transfer difference; assay type: binding; conditions: compound:protein 38:1 (300 µM:8 µM), 4 °C
T2 sequence (P08253 30-660 limits assumed): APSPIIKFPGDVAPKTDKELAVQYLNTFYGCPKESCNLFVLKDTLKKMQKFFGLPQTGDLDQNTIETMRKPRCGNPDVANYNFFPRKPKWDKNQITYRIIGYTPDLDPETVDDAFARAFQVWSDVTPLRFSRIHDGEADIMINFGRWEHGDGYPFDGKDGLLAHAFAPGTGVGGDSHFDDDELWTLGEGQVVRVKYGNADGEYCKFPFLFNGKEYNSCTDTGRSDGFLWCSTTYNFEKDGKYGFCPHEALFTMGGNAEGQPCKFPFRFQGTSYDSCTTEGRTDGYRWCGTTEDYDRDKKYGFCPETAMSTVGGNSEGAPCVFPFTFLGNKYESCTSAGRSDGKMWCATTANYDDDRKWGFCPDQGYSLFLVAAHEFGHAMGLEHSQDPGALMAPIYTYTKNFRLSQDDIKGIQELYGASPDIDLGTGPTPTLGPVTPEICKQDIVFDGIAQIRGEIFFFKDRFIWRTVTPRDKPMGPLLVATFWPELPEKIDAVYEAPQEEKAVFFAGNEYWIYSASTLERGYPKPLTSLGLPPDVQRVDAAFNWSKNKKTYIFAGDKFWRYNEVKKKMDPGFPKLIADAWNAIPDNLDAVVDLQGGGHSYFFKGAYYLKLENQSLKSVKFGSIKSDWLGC

[14] = system: proMMP-14 expressing COS-1 cells; assay: Two-dimensional dot migration assay, COS-1 cells expressing proMMP-14; assay type: cell-based, monkey; conditions: 50 μM
How it was run: (§1)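 COS-1 cells expressed vector pQCXIP, proMMP-2, proMMP-9 or proMMP-14 (polyethylenimine transfection, 48 h at 37 °C); expression was checked by immunoblot of lysates and serum-free medium. Cells were mixed 1:1 with neutralized type I collagen (3 mg/mL) on ice, and 1 μL dots (1 × 10^7 cells/mL) were set. Dots were covered with complete medium ± 50 μM compound for 18 h, then fixed and DAPI-stained, and migrated cells were counted.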

[15] = system: proMMP-9/MMP-2PEX; assay: Tryptophan fluorescence binding assay with chimera proMMP-9/MMP-2PEX; design: species or system human; conditions: chimera with MMP-2 PEX domain, 0.5 μM
How it was run: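 Purified recombinant chimera (0.5 μM) was titrated with test compound in TNC buffer (50 mM Tris-HCl, 10 mM CaCl2, pH 7.5). A buffer-only addition served as the protein stability control. After each addition the sample was stirred 1 min at RT, excited at 280 nm, and scanned 300–425 nm, averaging three scans. Kd was fitted to ΔF/ΔFMax, where ΔF is the emission shift in nm.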

[16] = system: COS-1 cells; assay: MTT cell viability, COS-1 cells; assay type: cell-based, monkey; conditions: 24 h
How it was run: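 COS-1 cells stably expressing vector control or proMMP-9 cDNA were treated 24 h with DMSO, 50 μM compound, or 100 nM staurosporine (positive control for acute toxicity). Viability was assessed by MTT.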

[17] = molecular target: T1, proMMP-9; assay: Tryptophan fluorescence blue-shift binding assay with proMMP-9
[18] = system: HT1080 fibrosarcoma cells; assay: Chronic toxicity in HT1080 fibrosarcoma cells; assay type: cell-based, human; conditions: 100 μM, retreated every 3 days for 9 days; data not shown
How it was run: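 HT1080 cells were cultured in complete medium with or without compound, with medium and compound replaced repeatedly over 9 days. Viability was measured daily by MTT: 4 h at 37 °C, then formazan solubilised and absorbance read at 570 nm.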

[19] = system: EGFR-CD44 and EGFR-β1 integrin; assay: Co-immunoprecipitation of endogenous EGFR in HT1080 cells; assay type: cell-based, human; conditions: 50 μM
[20] = system: proMMP-2 expressing COS-1 cells; assay: Two-dimensional dot migration assay, COS-1 cells expressing proMMP-2; assay type: cell-based, monkey; conditions: 50 μM
How it was run: as §1

SMILES: CCCc1cc(=O)nc(SCC(=O)Nc2ccc(OC(F)F)cc2)[nH]1 [Compound 1a, N-(4-Difluoromethoxyphenyl)-2-(4-oxo-6-propyl-1,4-dihydropyrimidin-2-ylthio)acetamide]
- cell adhesion to collagen or fibronectin ([1]; 50 µM): inhibited cellular adhesion
- binding to closely related MMPs [2]: does not bind to closely related MMPs
- MMP-9 cell surface localization [3]: loss of MMP-9 from the cell surface
- formation of FAK and PAX adhesion junctions [3]: decrease in the formation of FAK and PAX adhesion junctions
- inhibition of migration [4]: the same inhibition potency was observed
- angiogenic potential of HT1080 cells (neovascularization) [5]: significantly reduced the angiogenic potential
- inhibition of MMP-9 enzymatic activity [6]: did not inhibit MMP-9 enzymatic activity
- inhibition of MMP-9 catalytic activity [7]: No inhibition of the catalytic activity was observed
- phosphorylation of Src Tyr418 and downstream FAK Tyr576/577 and PAX Tyr118 [8]: reduced Src^Tyr418 phosphorylation
- cancer metastasis [9]: effectively prevented cancer metastasis
- invasion of CAM tissue by HT1080 cells [10]: reduced invasion of CAM tissue
- proMMP-9-mediated cancer cell migration and proliferation [11]: inhibited proMMP-9-mediated cancer cell migration and proliferation

SMILES: O=C(CCCSc1nc2c(c(=O)[nH]1)CCCC2)Nc1ccc(F)cc1 [Compound 3c, N-(4-Fluorophenyl)-4-(4-oxo-3,4,5,6,7,8-hexahydroquinazolin-2-ylthio)butanamide]
- cell adhesion to collagen or fibronectin ([1]; 50 µM): inhibited cellular adhesion
- STD NMR peaks [12]: STD peaks were observed in the presence of proMMP-9
- MMP-9 cell surface localization [3]: loss of MMP-9 from the cell surface
- formation of FAK and PAX adhesion junctions [3]: decrease in the formation of FAK and PAX adhesion junctions
- inhibition of migration [4]: the same inhibition potency was observed
- angiogenic potential of HT1080 cells (neovascularization) [5]: reduces angiogenesis; also recorded: significantly reduced the angiogenic potential
- STD NMR peaks [13]: not in the presence of proMMP-2
- inhibition of MMP-9 catalytic activity [7]: No inhibition of the catalytic activity was observed
- phosphorylation of Src Tyr418 and downstream FAK Tyr576/577 and PAX Tyr118 [8]: reduced Src^Tyr418 phosphorylation
- inhibition of proMMP-14 mediated cell migration [14]: lack of inhibition
- shift in tryptophan fluorescence upon titration [15]: no shift in fluorescence was observed
- decrease in cell growth ([16]; 50 μM, nonstatistically significant): 8%
- binding affinity relative to parent compound 1a ([17]; Kd comparison): four times tighter
- maximal λMax shift ([17]; after treatment with 25 μM inhibitor, ex 280 nm): 9 nm
- Kd ([17]; tryptophan fluorescence, purified recombinant proMMP-9 0.5 μM, TNC buffer pH 7.5): 320 nM
- cell death (chronic toxicity) [18]: No cell death was observed
- interaction between EGFR-CD44 and EGFR-β1 integrin [19]: Decreased interaction between EGFR-CD44 and EGFR-β1 integrin
- invasion of CAM tissue by HT1080 cells [10]: blocks cancer cell invasion of the basement membrane; also recorded: reduced invasion of CAM tissue
- inhibition of proMMP-2 mediated cell migration [20]: lack of inhibition

SMILES: CNC(=O)[C@@H](NC(=O)[C@H](CC(C)C)[C@H](O)C(=O)NO)C(C)(C)C [Marimastat, reference compound]
- cell adhesion to collagen or fibronectin ([1]; 80 nM Marimastat): no observable effect on cell attachment
- formation of focal adhesion contact sites ([3]; 80 nM marimastat): did not prevent the formation of focal adhesion contact sites
- substrate cleavage by activated MMP-9 ([7]; 250 nM Marimastat): no substrate cleavage was observed

SMILES: CN[C@@H]1C[C@H]2O[C@@](C)([C@@H]1OC)n1c3ccccc3c3c4c(c5c6ccccc6n2c5c31)C(=O)NC4 [STS, staurosporine, reference compound]
- cell death ([16]; 100 nM, positive control): Significant cell death
